Reference: ChEMBL document CHEMBL1687796, “Synthesis and spectrum of the neoglycoside ACHN-490” (2010)
Converted amounts (≈) assume the structure as drawn.

Tests used:
[1] = test system: Klebsiella pneumoniae; test: Antibacterial activity against aminoglycoside-resistant Klebsiella pneumoniae expressing AAC(3)-1 by broth microdilution method; type: functional
How it was run: (§1)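 Clinical aminoglycoside-resistant isolates were each carrying a single aminoglycoside-modifying enzyme. […] MICs were determined by CLSI broth microdilution.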

[2] = test system: Escherichia coli; test: Antibacterial activity against Escherichia coli ATCC 25922 by broth microdilution method; type: functional
How it was run: (§2)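 MICs were measured by broth microdilution following CLSI guidance. The strains formed a 25-strain screening panel with diverse aminoglycoside resistance mechanisms. The panel included Gram-negative and S. aureus strains carrying key aminoglycoside-modifying enzymes, strains with altered permeability or efflux, and an armA ribosomal methyltransferase strain.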

[3] = test system: Serratia marcescens; test: Antibacterial activity against aminoglycoside-resistant Serratia marcescens expressing AAC(6')-1 by broth microdilution method; type: functional; how it was run: as §1
[4] = test system: Escherichia coli; test: Antibacterial activity against aminoglycoside-resistant Escherichia coli expressing armA methylase by broth microdilution method; type: functional; how it was run: as §2
[5] = test system: Pseudomonas aeruginosa; test: Antibacterial activity against efflux pump deficient Pseudomonas aeruginosa by broth microdilution method; type: functional
[6] = test system: Staphylococcus aureus; test: microbe, parasite or virus in culture; conditions: ATCC 29213
[7] = test system: Acinetobacter sp.; test: Antibacterial activity against Acinetobacter spp. by broth microdilution method; type: functional
How it was run: (§3)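 MICs were determined by CLSI broth microdilution against clinical isolate panels that included aminoglycoside-resistant isolates. […] MIC90 was derived per group and not calculated when n was <10. Imipenem, ceftobiprole, ciprofloxacin and tigecycline MICs were also determined for the resistant isolates.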

[8] = test system: Enterobacter cloacae; test: Antibacterial activity against aminoglycoside-resistant Enterobacter cloacae expressing AAC(6')-1 by broth microdilution method; type: functional; how it was run: as §1
[9] = test system: Pseudomonas aeruginosa; test: Antibacterial activity against Pseudomonas aeruginosa expressing ANT(4')-2 by broth microdilution method; type: functional; how it was run: as §2
[10] = test system: Pseudomonas aeruginosa; test: Antibacterial activity against Pseudomonas aeruginosa by broth microdilution method; type: functional; how it was run: as §3
[11] = test system: Escherichia coli; test: Antibacterial activity against aminoglycoside-resistant Escherichia coli expressing AAC(3)-IVa by broth microdilution method
[12] = test system: Pseudomonas aeruginosa; test: Antibacterial activity against wild type Pseudomonas aeruginosa expressing efflux pump by broth microdilution method; type: functional
How it was run: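 MIC was determined by CLSI broth microdilution, read in μg/ml. The strain came from a 25-strain screening panel with diverse aminoglycoside resistance mechanisms. The panel included strains with changes in permeability or efflux, key aminoglycoside-modifying enzymes and an armA methyltransferase strain.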

[13] = test system: Serratia sp.; test: Antibacterial activity against Serratia spp. by broth microdilution method; type: functional; conditions: Serratia sp. (in: enterobacteria); how it was run: as §3
[14] = test system: Citrobacter; test: Antibacterial activity against Citrobacter spp. by broth microdilution method; type: functional; how it was run: as §3
[15] = test system: Klebsiella pneumoniae; test: Antibacterial activity against aminoglycoside-resistant Klebsiella pneumoniae expressing AAC(6')-1 by broth microdilution method; type: functional; how it was run: as §1
[16] = test system: Pseudomonas aeruginosa; test: Antibacterial activity against aminoglycoside-resistant Pseudomonas aeruginosa expressing ANT(2'')-1 by broth microdilution method; type: functional; how it was run: as §1
[17] = test system: Klebsiella oxytoca; test: Antibacterial activity against aminoglycoside-resistant Klebsiella oxytoca expressing AAC(6')-1 by broth microdilution method; type: functional; how it was run: as §1
[18] = test system: Klebsiella pneumoniae; test: Antibacterial activity against aminoglycoside-resistant Klebsiella pneumoniae expressing ANT(2'')-I by broth microdilution method
[19] = test system: Staphylococcus aureus; test: microbe, parasite or virus in culture
[20] = test system: Staphylococcus aureus; test: Antibacterial activity against aminoglycoside-resistant Staphylococcus aureus expressing ANT(4',4'')-2 by broth microdilution method; type: functional; how it was run: as §1
[21] = test system: Enterobacter sp.; test: Antibacterial activity against Enterobacter spp. by broth microdilution method; type: functional; how it was run: as §3
[22] = test system: Klebsiella sp.; test: Antibacterial activity against Klebsiella spp. by broth microdilution method; type: functional; how it was run: as §3
[23] = test system: Acinetobacter baumannii; test: Antibacterial activity against aminoglycoside-resistant Acinetobacter baumannii expressing ANT(2'')-1 by broth microdilution method; type: functional; how it was run: as §1
[24] = test system: Staphylococcus epidermidis; test: Antibacterial activity against aminoglycoside-resistant Staphylococcus epidermidis expressing APH(2'') + AAC(6')-1 by broth microdilution method; type: functional; how it was run: as §1
[25] = test system: Serratia liquefaciens; test: Antibacterial activity against aminoglycoside-resistant Serratia liquefaciens expressing AAC(3)-2 by broth microdilution method; type: functional; how it was run: as §1
[26] = test system: Enterobacter cloacae; test: Antibacterial activity against aminoglycoside-resistant Enterobacter cloacae expressing AAC(3)-2 by broth microdilution method; type: functional; how it was run: as §1
[27] = test system: Acinetobacter calcoaceticus; test: Antibacterial activity against aminoglycoside-resistant Acinetobacter calcoaceticus expressing AAC(6')-1 by broth microdilution method; type: functional; how it was run: as §1
[28] = test system: Staphylococcus epidermidis; test: Antibacterial activity against aminoglycoside-resistant Staphylococcus epidermidis expressing ANT(4',4'')-2 by broth microdilution method; type: functional; how it was run: as §1
[29] = test system: Acinetobacter baumannii; test: Antibacterial activity against Acinetobacter baumannii ATCC 19606 by broth microdilution method; type: functional; conditions: ATCC 19606 = CIP 70.34 = JCM 6841; how it was run: as §2
[30] = test system: Klebsiella pneumoniae; test: Antibacterial activity against aminoglycoside-resistant Klebsiella pneumoniae expressing AAC(3)-2 by broth microdilution method; type: functional; how it was run: as §1
[31] = test system: Staphylococcus aureus; test: Antibacterial activity against aminoglycoside-resistant Staphylococcus aureus expressing APH(2'') + AAC(6') by broth microdilution method; type: functional; how it was run: as §2
[32] = test system: Serratia marcescens; test: Antibacterial activity against aminoglycoside-resistant Serratia marcescens expressing ANT(2'')-I by broth microdilution method
[33] = test system: Pseudomonas aeruginosa; test: Antibacterial activity against Pseudomonas aeruginosa expressing AAC(6')-2 by broth microdilution method; type: functional
[34] = test system: Pseudomonas aeruginosa; test: Antibacterial activity against Pseudomonas aeruginosa expressing AAC(3)-1 by broth microdilution method; type: functional
[35] = test system: Escherichia coli; test: Antibacterial activity against aminoglycoside-resistant Escherichia coli expressing ANT(6')-1 by broth microdilution method; type: functional; how it was run: as §1
[36] = test system: Staphylococcus aureus; test: microbe, parasite or virus in culture; remark: listed apart in the source
[37] = test system: Klebsiella aerogenes; test: Antibacterial activity against aminoglycoside-resistant Enterobacter aerogenes expressing AAC(6')-1 by broth microdilution method; type: functional; how it was run: as §1
[38] = test system: Acinetobacter baumannii; test: Antibacterial activity against aminoglycoside-resistant Acinetobacter baumannii expressing APH(3')-6 by broth microdilution method; type: functional; how it was run: as §1
[39] = test system: Pluralibacter gergoviae; test: Antibacterial activity against aminoglycoside-resistant Enterobacter gergoviae expressing ANT(2'')-I by broth microdilution method
[40] = test system: Escherichia coli; test: Antibacterial activity against aminoglycoside-resistant Escherichia coli expressing AAC(6')-1 by broth microdilution method; type: functional; how it was run: as §1
[41] = test system: Escherichia coli; test: Antibacterial activity against aminoglycoside-resistant Escherichia coli expressing APH(3')-1b by broth microdilution method
[42] = test system: Klebsiella pneumoniae; test: Antibacterial activity against aminoglycoside-resistant Klebsiella pneumoniae expressing AAC(3)-4 by broth microdilution method; type: functional; how it was run: as §1
[43] = test system: Serratia marcescens; test: Antibacterial activity against aminoglycoside-resistant Serratia marcescens expressing ANT(2''), AAC(6') by broth microdilution method; type: functional; how it was run: as §2
[44] = test system: Acinetobacter; test: Antibacterial activity against aminoglycoside-resistant Acinetobacter spp. expressing APH(3')-6 by broth microdilution method; type: functional; how it was run: as §1
[45] = test system: Escherichia coli; test: Antibacterial activity against aminoglycoside-resistant Escherichia coli expressing AAC(3)-4 by broth microdilution method; type: functional; how it was run: as §1
[46] = test system: Klebsiella pneumoniae; test: Antibacterial activity against Klebsiella pneumoniae ATCC 10031 by broth microdilution method; type: functional; how it was run: as §2

Question: Which results are given for `CN[C@@H]1[C@@H](O)[C@@H](O[C@@H]2[C@@H](O)[C@H](O[C@H]3OC(CNCCO)=CC[C@H]3N)[C@@H](N)C[C@H]2NC(=O)[C@@H](O)CCN)OC[C@]1(C)O` [PLAZOMICIN]?
Answer: MIC [1]: 1 µg/mL (≈ 1.69 µM); MIC [2]: 1 µg/mL (≈ 1.69 µM); MIC [3]: 1 µg/mL (≈ 1.69 µM); MIC [4]: > 64 µg/mL; MIC [5]: 0.125 µg/mL (≈ 0.211 µM); MIC [6]: 1 µg/mL (≈ 1.69 µM); MIC50 [7]: 16 µg/mL (≈ 27 µM); MIC90 [7]: 32 µg/mL (≈ 54 µM); MIC [8]: 1 µg/mL (≈ 1.69 µM); MIC [9]: 4 µg/mL (≈ 6.75 µM); MIC50 [10]: 8 µg/mL (≈ 13.5 µM); MIC90 [10]: 64 µg/mL (≈ 108 µM); MIC [11]: 1 µg/mL (≈ 1.69 µM); MIC [12]: 4 µg/mL (≈ 6.75 µM); MIC50 [13]: 1 µg/mL (≈ 1.69 µM); MIC50 [14]: 0.5 µg/mL (≈ 0.844 µM); MIC [15]: 1 µg/mL (≈ 1.69 µM); MIC [16]: 3 µg/mL (≈ 5.06 µM); MIC [17]: 1 µg/mL (≈ 1.69 µM); MIC [18]: 1 µg/mL (≈ 1.69 µM); MIC [19]: 0.5 µg/mL (≈ 0.844 µM); MIC [20]: 1 µg/mL (≈ 1.69 µM); MIC50 [21]: 0.5 µg/mL (≈ 0.844 µM); MIC90 [21]: 1 µg/mL (≈ 1.69 µM); MIC50 [22]: 0.5 µg/mL (≈ 0.844 µM); MIC90 [22]: 1 µg/mL (≈ 1.69 µM); MIC [23]: 2 µg/mL (≈ 3.37 µM); MIC [24]: 1 µg/mL; MIC [25]: 1 µg/mL (≈ 1.69 µM); MIC [26]: 1 µg/mL (≈ 1.69 µM); MIC [27]: 2 µg/mL (≈ 3.37 µM); MIC [28]: 1 µg/mL (≈ 1.69 µM); MIC [29]: 8 µg/mL (≈ 13.5 µM); MIC [30]: 1 µg/mL (≈ 1.69 µM); MIC [31]: 4 µg/mL; MIC [32]: 1 µg/mL (≈ 1.69 µM); MIC [33]: 2 µg/mL (≈ 3.37 µM); MIC [34]: 8 µg/mL (≈ 13.5 µM); MIC [35]: 0.25 µg/mL (≈ 0.422 µM); MIC [36]: 1 µg/mL (≈ 1.69 µM); MIC [37]: 1 µg/mL (≈ 1.69 µM); MIC [38]: 3 µg/mL (≈ 5.06 µM); MIC [39]: 1 µg/mL (≈ 1.69 µM); MIC [40]: 1 µg/mL (≈ 1.69 µM); MIC [41]: 0.25 µg/mL (≈ 0.422 µM); MIC [42]: 1 µg/mL (≈ 1.69 µM); MIC [43]: 2 µg/mL (≈ 3.37 µM); MIC [44]: 1 µg/mL (≈ 1.69 µM); MIC [45]: 1 µg/mL (≈ 1.69 µM); MIC [46]: 0.25 µg/mL (≈ 0.422 µM)
